15 molecules from PubChem BioAssay can be followed below.

The viability is a read-out of living cells in per cent, often relative to untreated cells. As usually defined, the inhibition is the drop in the measured response relative to a control, in per cent.

Experiment [1] can be described thus: reducers of endogenous Her2 protein level, primary screen, SKBR3 breast tumor cells, AlphaScreen, ATP viability (AID 461;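 active means Her2 level under about 52% in both replicate screens, with viability over 70% of control, limit read from the data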;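 on Her2 level: lower value means less Her2 protein in the cells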;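 on viability: percent of carrier control wells set as 100% viability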). The settings on record: 18-24 h, measured here: SKBR3 viability, ATP luminescence, at 10 µM. (In Alpha technology, singlet oxygen from a donor bead excites a nearby acceptor bead.)
The target in experiment [2] is Receptor tyrosine-protein kinase erbB-2 (Homo sapiens) (UniProt P04626). Described as above. The conditions noted are these: 18-24 h, at 10 µM, stronger effect = lower value.
Sequence of Receptor tyrosine-protein kinase erbB-2 (Homo sapiens) (P04626 whole entry, looked up): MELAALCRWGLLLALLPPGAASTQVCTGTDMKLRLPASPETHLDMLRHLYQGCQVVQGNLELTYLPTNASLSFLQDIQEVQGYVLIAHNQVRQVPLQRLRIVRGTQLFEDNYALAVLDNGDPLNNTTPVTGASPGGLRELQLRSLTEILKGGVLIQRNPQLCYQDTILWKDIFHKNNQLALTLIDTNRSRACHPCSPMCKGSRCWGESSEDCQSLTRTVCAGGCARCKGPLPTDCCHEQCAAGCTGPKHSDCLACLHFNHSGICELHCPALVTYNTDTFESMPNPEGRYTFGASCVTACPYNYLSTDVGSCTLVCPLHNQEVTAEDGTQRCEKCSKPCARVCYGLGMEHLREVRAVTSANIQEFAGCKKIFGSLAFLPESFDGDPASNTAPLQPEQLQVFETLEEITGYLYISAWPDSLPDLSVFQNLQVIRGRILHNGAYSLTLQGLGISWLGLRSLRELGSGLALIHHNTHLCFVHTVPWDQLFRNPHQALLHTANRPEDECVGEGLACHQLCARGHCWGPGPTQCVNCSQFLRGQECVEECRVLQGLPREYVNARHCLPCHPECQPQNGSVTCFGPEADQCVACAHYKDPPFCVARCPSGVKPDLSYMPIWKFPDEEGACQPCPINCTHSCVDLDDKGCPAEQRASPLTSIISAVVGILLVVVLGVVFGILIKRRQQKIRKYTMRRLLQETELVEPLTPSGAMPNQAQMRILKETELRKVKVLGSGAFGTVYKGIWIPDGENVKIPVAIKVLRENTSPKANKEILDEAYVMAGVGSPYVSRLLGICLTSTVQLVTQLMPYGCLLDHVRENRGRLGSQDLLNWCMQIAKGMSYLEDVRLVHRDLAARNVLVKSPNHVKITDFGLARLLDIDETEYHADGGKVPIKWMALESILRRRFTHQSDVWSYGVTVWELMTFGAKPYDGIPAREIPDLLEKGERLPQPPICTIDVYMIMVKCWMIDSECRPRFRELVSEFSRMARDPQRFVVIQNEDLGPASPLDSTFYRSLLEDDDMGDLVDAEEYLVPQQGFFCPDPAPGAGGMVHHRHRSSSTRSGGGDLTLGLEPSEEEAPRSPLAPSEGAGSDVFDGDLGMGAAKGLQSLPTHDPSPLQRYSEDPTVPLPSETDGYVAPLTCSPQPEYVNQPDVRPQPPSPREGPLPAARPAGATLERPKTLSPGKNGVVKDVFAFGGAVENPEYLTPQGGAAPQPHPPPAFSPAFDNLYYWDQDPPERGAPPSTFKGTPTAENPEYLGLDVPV
Experiment [3] can be described thus: SK-BR-3 cell growth inhibitors, pilot screen, 24 h, human (AID 572).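 Further: compound exposure lasted between 18 and 24 h rather than exactly 24 h; 100% = carrier-treated control wells.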 The conditions noted are these: SK-BR-3 viability, CellTiter-Glo luminescence, at 10 µM, stronger effect = lower value.
Experiment [4] in a line: HUVEC growth inhibition – cell-based, human, primary screen (AID 575;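 active means viability at or below 30% in both replicate assays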;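 further: 100% = median of untreated cell wells with 0.1% DMSO on each plate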). The settings on record: HUVEC proliferation, CellTiter-Glo luminescence, 72 h; at 10 µM; stronger effect = lower value. The method in brief:
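Assay system: primary human umbilical vein endothelial cells / Buffer or medium: endothelial basal medium with 2% FBS plus growth supplements / Compound dosing: one dose, 10 µM final, 0.1% DMSO / Timing: 72 h treatment at 37 °C / Signal: CTG luminescence / Benchmarks: 32 DMSO-only cell-control wells (high), 32 MePR drug-control wells (low) per plate / Plate: collagen-coated 384-well format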

A short description of experiment [5]: growth inhibitors of H69AR lung tumor, primary screen, human, duplicate replicates (AID 580;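 active means viability at or under a set limit in both replicates, limit being median viability minus 3 SD, cut at about 48% in these data, passing the limit was not always enough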;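 further: 100% = mean luminescence of untreated wells and 0% = no signal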). The settings on record: H69AR lung tumor cells viability, ATP luminescence, 72 h; at 10 µM; stronger effect = lower value.
Experiment [6] can be described thus: reversal of MRP1-mediated doxorubicin resistance, pilot screen, H69AR cells, doxorubicin co-treatment (AID 601;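 active means viability loss from added drug above about 55%, and viability with drug at most 40%, in both replicates, limit read from the data, passing the limit was not always enough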). The settings on record: CellTiter-Glo, 72 h, at 10 µM; for differential viability (reversal): stronger effect = higher value. (In general: Cellular ATP, detected with luciferase, serves as a proxy for viable cell number.)
Experiment [7] in a line: 384-well plate pilot, post-Golgi transport modulator project, inhibition of yeast transport mutant growth (AID 636; in the data active means inhibition above about 31%). The conditions noted are these: absorbance 615 nm, about 18 h, stronger effect = higher value.
Experiment [8] can be described thus: growth suppression of yeast trafficking mutant, preliminary HTS, modulators of trafficking downstream of Golgi apparatus project, 1536-format plate, OD 615 nm (AID 637; in the data active means inhibition above about 30%). The conditions noted are these: yeast transport mutant growth, absorbance 615 nm, 18 h; stronger effect = higher value.
The mark [9] stands for this setting: H69AR cells + 2 uM doxorubicin, measured here: viability with 2 uM doxorubicin, stronger effect = lower value.
Where [10] appears, read: H69AR cells, compound alone cytotoxicity.

Activity calls are given as the source filed them.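 How the source made its calls, unless noted: active means viability at or below 10% of carrier control in both of two separate runs; inconclusive means viability at or below 10% in only one of the two runs; inactive means the rest.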

`Cc1ccc(CCNC(=O)Cn2cccc2)cc1`: the viability in experiment [1] was 112%; in experiment [3] it was 112% (inactive); in experiment [4], 110% (inactive); in experiment [5], 99.5% (inactive); in experiment [6] (setting [9]) it was 94%; in experiment [6] (setting [10]), 99.5%. Also, the Her2 level in experiment [2] is 98% (inactive). In addition, the differential viability (reversal) in experiment [6] (H69AR cells + 2 uM doxorubicin) was 5.51% (inactive). Moreover, the inhibition in experiment [7] is -4.73% (inactive); in experiment [8], 0.67% (inactive).
Take `CC1CN(C(=O)CSc2nnc(-c3ccncc3)n2-c2ccccc2)CC(C)O1` (stereo not given): the viability in experiment [1] is 101%; in experiment [3], 101% (inactive); in experiment [4] it was 103% (inactive); in experiment [5], 97.6% (inactive); in experiment [6] (setting [9]), 103%; in experiment [6] (setting [10]) it was 97.6%. The Her2 level in experiment [2] was 112% (inactive). Besides, the differential viability (reversal) in experiment [6] (H69AR cells + 2 uM doxorubicin) was -5% (inactive). For the same molecule, the inhibition was -1.08% (inactive) in experiment [7] and 0.32% (inactive) in experiment [8].
Consider `CC(C)CNC(=O)C1C2C=CC(C2)C1C(=O)O` (stereo not given), for which the viability is 96% in experiment [1]; 96% (inactive) in experiment [3]; 108% (inactive) in experiment [4]; 111% (inactive) in experiment [5]; 102% in experiment [6] (setting [9]); 111% in experiment [6] (setting [10]). The Her2 level in experiment [2] is 96% (inactive). In experiment [6] (H69AR cells + 2 uM doxorubicin), the differential viability (reversal) is 9.12% (inactive). The inhibition in experiment [7] was -1.33% (inactive); in experiment [8], -1.77% (inactive).
`CC(C)NC(=O)CSc1nnc(-c2ccc(C(C)(C)C)cc2)n1C`: the viability in experiment [1] was 95%; in experiment [3], 95% (inactive); in experiment [4], 71.5% (inactive); in experiment [5], 103% (inactive); in experiment [6] (setting [9]), 91.4%; in experiment [6] (setting [10]) it was 103%. Moreover, in experiment [2], the Her2 level is 82% (inactive). Besides, the differential viability (reversal) in experiment [6] (H69AR cells + 2 uM doxorubicin) is 11.6% (inactive). In addition, the inhibition in experiment [7] was -2.24% (inactive); in experiment [8], -3.65% (inactive).
As to `COc1cccc(NC(=O)N2CCN(C(=O)C(Cc3ccc(OC)c(OC)c3)NC(C)=O)CC2)c1` (stereo not given), the viability is 97% in experiment [1]; 97% (inactive) in experiment [3]; 91.1% (inactive) in experiment [4]; 90.7% (inactive) in experiment [5]; 88.5% in experiment [6] (setting [9]); 90.7% in experiment [6] (setting [10]). Moreover, the Her2 level in experiment [2] was 124% (inactive). Also, in experiment [6] (H69AR cells + 2 uM doxorubicin), the differential viability (reversal) was 2.21% (inactive). The figures for the inhibition in experiment [7] and in experiment [8] were -4.62% (inactive) and -7.5% (inactive), respectively.
Take `CCCn1c(SCC(=O)N2CCc3ccccc3C2)nc2c1c(=O)n(C)c(=O)n2C`: the viability in experiment [1] is 78.5%; in experiment [3] it was 78.5% (inactive); in experiment [4], 91.2% (inactive); in experiment [5], 84.9% (inactive); in experiment [6] (setting [9]), 81.9%; in experiment [6] (setting [10]), 84.9%. Further, in experiment [2], the Her2 level was 128% (inactive). The differential viability (reversal) in experiment [6] (H69AR cells + 2 uM doxorubicin) was 2.96% (inactive). The values for the inhibition in experiment [7] and in experiment [8] were 0.26% (inactive) and 9% (inactive), respectively.
Regarding `C=C(C)Cn1c(N2CCN(CC)CC2)nc2c1c(=O)[nH]c(=O)n2C`, the viability in experiment [1] is 99.5%; in experiment [3] it was 99.5% (inactive); in experiment [4], 80% (inactive); in experiment [5] it was 85.7% (inactive); in experiment [6] (setting [9]), 87.5%; in experiment [6] (setting [10]), 85.7%. Besides, the Her2 level in experiment [2] was 99.5% (inactive). In experiment [6] (H69AR cells + 2 uM doxorubicin), the differential viability (reversal) is -1.74% (inactive). For the same molecule, the inhibition in experiment [7] is -1.07% (inactive); in experiment [8], 6.39% (inactive).
Regarding `Cc1nnc2n(Cc3ccccc3)c(=O)c3c4c(sc3n12)COC(C(C)C)C4` (stereo not given), the viability in experiment [1] was 124%; in experiment [3] it was 124% (inactive); in experiment [4], 82.5% (inactive); in experiment [5] it was 76.2% (inactive); in experiment [6] (setting [9]) it was 59.2%; in experiment [6] (setting [10]), 76.2%. In addition, in experiment [2], the Her2 level is 69% (inactive). For the same molecule, the differential viability (reversal) in experiment [6] (H69AR cells + 2 uM doxorubicin) is 17% (inactive). Further, the results for the inhibition in experiment [7] and in experiment [8] were -7.6% (inactive) and 11.9% (inactive), respectively.
On to `Cc1cc(C)c2c(N)c(C(=O)N3CCN(c4ncccn4)CC3)sc2n1`, for which the viability was 104% in experiment [1]; 104% (inactive) in experiment [3]; 98.2% (inactive) in experiment [4]; 101% (inactive) in experiment [5]; 101% in experiment [6] (setting [9]); 101% in experiment [6] (setting [10]). Further, the Her2 level in experiment [2] is 96.5% (inactive). Moreover, the differential viability (reversal) in experiment [6] (H69AR cells + 2 uM doxorubicin) was 0.855% (inactive). For the same molecule, the inhibition in experiment [7] was -5.53% (inactive); in experiment [8], 0.49% (inactive).
As to `Cc1ccc(C)c(-n2c(CNC(=O)c3ccco3)nnc2SCC(=O)Nc2nnc(C)s2)c1`, the viability in experiment [1] was 100%; in experiment [3] it was 100% (inactive); in experiment [4], 104% (inactive); in experiment [5] it was 96.6% (inactive); in experiment [6] (setting [9]) it was 90.7%; in experiment [6] (setting [10]), 96.6%. Moreover, the Her2 level in experiment [2] is 94% (inactive). Besides, the differential viability (reversal) in experiment [6] (H69AR cells + 2 uM doxorubicin) is 5.91% (inactive). Besides, the inhibition in experiment [7] was -5.6% (inactive); in experiment [8], 3.5% (inactive).
For `COc1ccccc1NC(=O)CSC1CC(=O)N(c2ccc3c(c2)OCO3)C1=O` (stereo not given), the viability in experiment [1] was 98%; in experiment [3], 98% (inactive); in experiment [4], 96.5% (inactive); in experiment [5], 99.4% (inactive); in experiment [6] (setting [9]), 98.4%; in experiment [6] (setting [10]), 99.4%. For the same molecule, in experiment [2], the Her2 level is 82.5% (inactive). Besides, the differential viability (reversal) in experiment [6] (H69AR cells + 2 uM doxorubicin) is 0.975% (inactive). Further, the inhibition in experiment [7] was -4.53% (inactive); in experiment [8] it was 0.16% (inactive).
On to `O=C(CSc1nnnn1C1CCCCC1)N1CCc2ccccc21`, for which the viability in experiment [1] was 91%; in experiment [3] it was 91% (inactive); in experiment [4], 60.9% (inactive); in experiment [5], 87.1% (inactive); in experiment [6] (setting [9]), 90.2%; in experiment [6] (setting [10]) it was 87.1%. In experiment [2], the Her2 level is 82.5% (inactive). Further, in experiment [6] (H69AR cells + 2 uM doxorubicin), the differential viability (reversal) is -3.15% (inactive). The inhibition in experiment [7] was -3.87% (inactive); in experiment [8] it was -2.79% (inactive).
As for `C=C(C)CSc1nnc(-c2cccc(S(=O)(=O)N(C)C)c2)n1-c1cc(OC)ccc1OC`, the viability is 75% in experiment [1]; 75% (inactive) in experiment [3]; 95.4% (inactive) in experiment [4]; 95.9% (inactive) in experiment [5]; 90.9% in experiment [6] (setting [9]); 95.9% in experiment [6] (setting [10]). For the same molecule, the Her2 level in experiment [2] was 93.5% (inactive). The differential viability (reversal) in experiment [6] (H69AR cells + 2 uM doxorubicin) is 4.91% (inactive). Also, the inhibition is -3.55% (inactive) in experiment [7] and -2.55% (inactive) in experiment [8].
For `O=c1cc(COn2nnc3ccc(C(F)(F)F)cc32)nc2sccn12`, the viability in experiment [1] is 89.5%; in experiment [3] it was 89.5% (inactive); in experiment [4] it was 104% (inactive); in experiment [5], 85.7% (inactive); in experiment [6] (setting [9]), 105%; in experiment [6] (setting [10]) it was 85.7%. Besides, the Her2 level in experiment [2] is 91.5% (inactive). Moreover, in experiment [6] (H69AR cells + 2 uM doxorubicin), the differential viability (reversal) was -19.7% (inactive). The inhibition in experiment [7] was -1.71% (inactive); in experiment [8] it was 0.63% (inactive).
On to `COCCN(C(=O)Cn1nnc2ccccc21)C(C(=O)NC1CCCC1)c1cc(OC)ccc1OC` (stereo not given), for which the viability in experiment [1] is 86%; in experiment [3], 86% (inactive); in experiment [4] it was 101% (inactive); in experiment [5], 93.9% (inactive); in experiment [6] (setting [9]) it was 94.1%; in experiment [6] (setting [10]), 93.9%. The Her2 level in experiment [2] is 106% (inactive). Besides, the differential viability (reversal) in experiment [6] (H69AR cells + 2 uM doxorubicin) was -0.19% (inactive). Further, the inhibition in experiment [7] is -0.8% (inactive); in experiment [8], -4.92% (inactive).
